Experimental data from ChEMBL document CHEMBL4765247, “Novel mouse GABA uptake inhibitors with enhanced inhibitory activity toward mGAT3/4 and their effect on pain threshold in mice” (Eur J Med Chem, 2020).

How the values were obtained:
[1] = target: T1, GABA transporter 4 (Mus musculus, UniProt P31650); assay: Inhibition of mouse GAT4 expressed in HEK293 cell line assessed as inhibition of [3H]GABA uptake measured after 35 mins by liquid scintillation method; type: cell-based
T1 sequence (P31650 whole entry): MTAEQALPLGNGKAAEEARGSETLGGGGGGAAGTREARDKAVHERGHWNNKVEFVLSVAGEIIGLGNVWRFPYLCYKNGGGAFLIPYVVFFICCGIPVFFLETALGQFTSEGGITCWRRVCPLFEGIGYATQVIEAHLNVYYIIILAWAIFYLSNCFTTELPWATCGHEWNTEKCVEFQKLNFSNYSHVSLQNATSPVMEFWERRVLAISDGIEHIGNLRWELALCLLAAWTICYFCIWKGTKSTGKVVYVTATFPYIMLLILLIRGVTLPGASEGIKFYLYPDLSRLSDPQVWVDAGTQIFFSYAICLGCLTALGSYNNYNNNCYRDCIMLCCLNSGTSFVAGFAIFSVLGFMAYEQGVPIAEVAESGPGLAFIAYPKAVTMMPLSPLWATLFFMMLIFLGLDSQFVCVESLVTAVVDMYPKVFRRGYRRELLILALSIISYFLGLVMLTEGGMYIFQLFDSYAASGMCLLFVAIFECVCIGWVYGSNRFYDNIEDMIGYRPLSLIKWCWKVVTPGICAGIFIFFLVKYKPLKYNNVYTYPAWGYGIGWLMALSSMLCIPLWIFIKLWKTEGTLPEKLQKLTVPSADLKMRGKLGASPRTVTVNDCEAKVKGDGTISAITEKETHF
How it was run: (§1)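 Otherwise, the remaining uptake at 100 µM is reported as a percentage. Values without SEM come from a single triplicate experiment.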

[2] = target: T2, Sodium- and chloride-dependent GABA transporter 1 (Mus musculus, UniProt P31648); assay: Inhibition of mouse GAT1 expressed in HEK293 cell line assessed as inhibition of [3H]GABA uptake measured after 35 mins by liquid scintillation method; type: cell-based; how it was run: as §1
[3] = target: T2, Sodium- and chloride-dependent GABA transporter 1; assay: Displacement of [3H]NO711 from mouse GAT1 expressed in HEK293 cells measured after 40 mins of incubation by LC-ESI-MS-MS method; type: cell-based; conditions: in the assay text read “unlabelled NO711” for “[3H]NO711”
How it was run: (§2)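 Competitive MS Binding Assay for mGAT1 using NO-711 as a nonlabeled marker, quantified by LC–ESI–MS–MS. Compounds were screened at 100 µM. […] Otherwise, the percentage of remaining binding at 100 µM is given.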

[4] = Lipophilicity, logP of the compound by UPLC-MS method; type: physicochemical; conditions: octanol/water
How it was run: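 LogP measured by UPLC on a BEH C18 column (2.1 × 100 mm, 1.7 µm, with C18 pre-column) coupled to an ESI tandem quadrupole MS. The method was calibrated with reference compounds of established logP values.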

[5] = target: Sodium- and chloride-dependent GABA transporter 1 (Mus musculus) (UniProt P31648); assay: Displacement of [3H]NO711 from mouse GAT1 expressed in HEK293 cells at 100 uM measured after 40 mins of incubation by LC-ESI-MS-MS method; type: cell-based; conditions: in the assay text read “NO711” for “[3H]NO711”; how it was run: as §2
[6] = target: T2, Sodium- and chloride-dependent GABA transporter 1; assay: Inhibition of mouse GTA 1 receptor
[7] = target: T3, GABA transporter 3 (Mus musculus, UniProt P31649); assay: Inhibition of mouse GTA 3 receptor
T3 sequence (P31649 whole entry): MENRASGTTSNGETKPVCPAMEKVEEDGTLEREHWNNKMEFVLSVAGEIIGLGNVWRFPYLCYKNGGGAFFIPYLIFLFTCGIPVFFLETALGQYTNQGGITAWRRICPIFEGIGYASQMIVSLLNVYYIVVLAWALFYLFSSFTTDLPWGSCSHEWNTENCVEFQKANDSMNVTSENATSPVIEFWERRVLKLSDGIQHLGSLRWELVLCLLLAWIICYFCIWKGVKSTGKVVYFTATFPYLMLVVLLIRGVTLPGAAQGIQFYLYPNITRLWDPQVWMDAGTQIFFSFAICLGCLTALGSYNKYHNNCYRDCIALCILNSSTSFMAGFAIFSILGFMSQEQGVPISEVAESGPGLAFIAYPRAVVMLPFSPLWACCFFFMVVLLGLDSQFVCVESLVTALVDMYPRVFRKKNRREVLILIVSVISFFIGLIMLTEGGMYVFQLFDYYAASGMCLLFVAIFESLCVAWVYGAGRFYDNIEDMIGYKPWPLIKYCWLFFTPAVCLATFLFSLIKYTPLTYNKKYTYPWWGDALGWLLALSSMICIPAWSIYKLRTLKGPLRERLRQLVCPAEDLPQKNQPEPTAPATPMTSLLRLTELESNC

[8] = target: T1, GABA transporter 4; assay: Inhibition of mouse GTA4 receptor
[9] = target: Sodium- and chloride-dependent GABA transporter 1 (Mus musculus) (UniProt P31648); assay: Inhibition of mouse GAT1 expressed in HEK293 cell line assessed as inhibition of [3H]GABA uptake at 100 uM measured after 35 mins by liquid scintillation method; values are per cent of control

SMILES	IC50 [1]	IC50 [2]	logP ([4]; read-out: logP)	residual activity [5]	other results
Cc1ccc(CNC(=O)C(CCN)N(C)CCC=C(c2sccc2C)c2sccc2C)cc1 (stereo unspecified)	6.92 µM	11.5 µM	6.61	–	Ki [3]: 18.2 µM
Cc1ccsc1C(=CCCN(C)C(CC(C)O)C(=O)NCc1ccccc1)c1sccc1C (racemic; form 1) [listing 1 of 2 here]	3.89 µM	13.2 µM	5.64	–	–
Cc1ccsc1C(=CCCN(C)C(CC(C)O)C(=O)NCc1ccc(F)cc1)c1sccc1C (racemic; form 1) [listing 1 of 2 here]	–	–	–	78%	–
Cc1ccsc1C(=CCCN(C)C(CC(C)O)C(=O)NCc1ccccc1Cl)c1sccc1C (racemic; form 1) [listing 1 of 2 here]	9.55 µM	–	5.95	–	–
Cc1ccsc1C(=CCCN(C)C(CCO)C(=O)NCc1ccc(F)cc1)c1sccc1C (stereo unspecified)	11 µM	15.5 µM	5.87	70%	–
Cc1ccsc1C(=CCCN(C)C(CC(C)O)C(=O)NCc1ccccc1Cl)c1sccc1C (racemic; form 2) [listing 1 of 2 here]	–	–	–	–	pIC50 ([1]; hek293): 5.02; logP [4]: 5.67
COc1ccc(C(OCCN2CCC[C@@H](C(=O)O)C2)(c2ccc(OC)cc2)c2ccc(OC)cc2C)cc1	–	–	–	–	IC50 [6]: 64.6 µM; IC50 [7]: 14.1 µM; IC50 [8]: 1.66 µM
Cc1ccsc1C(=CCCN(C)C(CC(C)O)C(=O)NCc1ccc(F)cc1)c1sccc1C (racemic; form 1) [listing 2 of 2 here]	17.8 µM	66.1 µM	5.51	–	–
NCCC(=O)O [BETA-ALANINE]	–	–	–	–	IC50 [6]: 2950 µM; IC50 [7]: 66.1 µM; IC50 [8]: 110 µM
Cc1ccsc1C(=CCCN(C)C(CC(C)O)C(=O)NCc1ccc(Cl)cc1)c1sccc1C (mixture of isomers) [listing 1 of 2 here]	–	–	–	91%	–
Cc1ccsc1C(=CCCN(C)C1CCc2onc(O)c2C1)c1sccc1C (stereo unspecified)	> 302 µM	7.08 µM	–	–	–
Cc1ccsc1C(=CCCN(C)[C@H]1CCc2onc(O)c2C1)c1sccc1C	–	–	–	–	IC50 [6]: 7.08 µM; IC50 [7]: > 302 µM; IC50 [8]: > 302 µM
Cc1ccsc1C(=CCCN(C)C(CCO)C(=O)NCc1ccc(F)cc1F)c1sccc1C (stereo unspecified)	8.71 µM	12.3 µM	6.37	71%	–
Cc1ccsc1C(=CCCN(C)C(CC(C)O)C(=O)NCc1ccccc1Cl)c1sccc1C (racemic; form 2) [listing 2 of 2 here]	–	–	–	88%	residual activity [9]: 47%
Cc1ccsc1C(=CCCN(C)[C@H](CO)C(=O)NCc1ccc(Cl)cc1)c1sccc1C	–	20.4 µM	–	–	Ki [3]: 18.6 µM
Cc1ccc(CNC(=O)C(CCO)N(C)CCC=C(c2sccc2C)c2sccc2C)cc1 (stereo unspecified)	7.08 µM	12.9 µM	6.2	58%	–

SMILES	IC50 [1]	IC50 [2]	logP ([4]; read-out: logP)	residual activity [5]	other results
Cc1ccsc1C(=CCCN(C)C(CO)C(=O)NCc1ccc(C(F)(F)F)cc1)c1sccc1C (stereo unspecified)	17 µM	13.5 µM	–	92%	–
Cc1ccsc1C(=CCCN(C)C(CC(C)O)C(=O)NCc1ccccc1)c1sccc1C (racemic; form 1) [listing 2 of 2 here]	–	–	–	82%	–
Cc1ccsc1C(=CCCN(C)C(CC(C)O)C(=O)NCc1ccc(Cl)cc1)c1sccc1C (stereo in doubt) [listing 1 of 2 here]	–	–	–	90%	residual activity [9]: 63%
Cc1ccc(CNC(=O)C(CC(C)O)N(C)CCC=C(c2sccc2C)c2sccc2C)cc1 (racemic) [listing 1 of 2 here]	5.5 µM	12.3 µM	–	–	–
Cc1ccsc1C(=CCCN(C)C(CC(C)O)C(=O)NCc1ccccc1)c1sccc1C (racemic; form 2) [listing 1 of 2 here]	–	–	–	59%	–
Cc1ccsc1C(=CCCN(C)C(CCO)C(=O)NC(C)c1ccccc1)c1sccc1C (stereo unspecified)	13.8 µM	30.2 µM	6.1	68%	–
CN(CCC=C(c1ccccc1)c1ccccc1)C(CCN)C(=O)NCc1ccccc1Cl (stereo unspecified)	–	–	–	–	IC50 [7]: 10 µM
Cc1ccsc1C(=CCCN(C)[C@H](CCO)C(=O)NCc1ccccc1Cl)c1sccc1C	–	13.8 µM	–	–	Ki [3]: 25.7 µM
Cc1ccsc1C(=CCCN(C)C(CC(C)O)C(=O)NCc1ccccc1)c1sccc1C (racemic; form 2) [listing 2 of 2 here]	18.6 µM	23.4 µM	–	–	logP [4]: 6.22
CC(=O)NCCC(C(=O)NCc1ccccc1Cl)N(C)CCC=C(c1sccc1C)c1sccc1C (stereo unspecified)	6.17 µM	8.71 µM	6.46	68%	–
NCC(O)C(=O)O (stereo unspecified)	5.01 µM	2510 µM	–	–	–
Cc1ccsc1C(=CCCN(C)C(CCO)C(=O)NCc1ccc(Cl)cc1)c1sccc1C (stereo unspecified)	7.41 µM	9.33 µM	6.38	81%	–
Cc1ccsc1C(=CCCN(C)C(CCO)C(=O)NCc1ccccc1)c1sccc1C (stereo unspecified)	10.2 µM	15.8 µM	5.71	60%	–
Cc1ccsc1C(=CCCN(C)[C@@H](CO)C(=O)NCc1ccc(Cl)cc1)c1sccc1C	–	–	–	–	Ki [3]: 87.1 µM
Cc1ccsc1C(=CCCN(C)C(CC(C)O)C(=O)NCc1ccccc1Cl)c1sccc1C (racemic; form 1) [listing 2 of 2 here]	–	–	–	85%	residual activity [9]: 51%
Cc1ccsc1C(=CCCN(C)[C@@H]1CCc2onc(O)c2C1)c1sccc1C	–	–	–	–	IC50 [6]: 7.08 µM; IC50 [7]: > 302 µM; IC50 [8]: > 302 µM

More lines, main results first:

IC50 [1]	IC50 [2]	logP ([4]; read-out: logP)	residual activity [5]	SMILES	other results
8.13 µM	9.33 µM	5.85	–	Cc1ccsc1C(=CCCN(C)C(CCN)C(=O)NCc1ccc(Cl)cc1)c1sccc1C (stereo unspecified)	Ki [3]: 20 µM
–	–	–	70%	Cc1ccsc1C(=CCCN(C)C(CC(C)O)C(=O)NCc1ccc(F)cc1)c1sccc1C (racemic; form 2) [listing 1 of 2 here]	–
29.5 µM	85.1 µM	–	–	Cc1ccsc1C(=CCCN(C)C(CC(C)O)C(=O)NCc1ccc(F)cc1)c1sccc1C (racemic; form 2) [listing 2 of 2 here]	–
85.1 µM	–	–	–	O=C(O)C1=CCCN(CCO/N=C/c2ccccc2-c2ccc(Cl)cc2Cl)C1	–
20.9 µM	35.5 µM	6.26	46%	Cc1ccsc1C(=CCCN(C)C(CO)C(=O)NCc1ccccc1)c1sccc1C (stereo unspecified)	–
–	–	–	72%	Cc1ccc(CNC(=O)C(CC(C)O)N(C)CCC=C(c2sccc2C)c2sccc2C)cc1 (stereo in doubt) [listing 1 of 2 here]	–
7.08 µM	25.1 µM	6.15	–	Cc1ccc(CNC(=O)C(CC(C)O)N(C)CCC=C(c2sccc2C)c2sccc2C)cc1 (stereo in doubt) [listing 2 of 2 here]	–
13.2 µM	57.5 µM	–	–	Cc1ccsc1C(=CCCN(C)C(CC(C)O)C(=O)NCc1ccc(Cl)cc1)c1sccc1C (mixture of isomers) [listing 2 of 2 here]	logP [4]: 6.77
6.61 µM	11.5 µM	5.5	–	Cc1ccsc1C(=CCCN(C)C(CCN)C(=O)NCc1ccccc1)c1sccc1C (stereo unspecified)	Ki [3]: 24.5 µM
5.62 µM	7.59 µM	6.11	–	Cc1ccsc1C(=CCCN(C)C(CCN)C(=O)NCc1ccccc1Cl)c1sccc1C (stereo unspecified)	Ki [3]: 11.7 µM
28.8 µM	–	5.99	–	Cc1ccsc1C(=CCCN(C)C(CC(C)O)C(=O)NCc1ccc(Cl)cc1)c1sccc1C (stereo in doubt) [listing 2 of 2 here]	–
7.59 µM	11.7 µM	6.45	–	Cc1ccsc1C(=CCCN(C)C(CCN)C(=O)NCc1ccc(F)cc1)c1sccc1C (stereo unspecified)	Ki [3]: 21.9 µM
–	–	–	79%	Cc1ccc(CNC(=O)C(CC(C)O)N(C)CCC=C(c2sccc2C)c2sccc2C)cc1 (racemic) [listing 2 of 2 here]	–
